Experiments:
[1] = Partition coefficient (logP); type: physicochemical; conditions: octanol/water
Procedure, shortened: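 Each ⁶⁴Cu complex was partitioned between octanol and water, shaken 1 h at room temperature, and 100 μL from each phase was counted. Log P is the log of the octanol/water count ratio, averaged over five samples.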

Rattus norvegicus [2] = species: Rattus norvegicus; assay: Distribution in rat liver after 24 hr postinjection; type: ADME, organism-based; conditions: in vivo
Procedure, shortened: (§1)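 ⁶⁴Cu-labeled complexes, at NCA and CA levels, were diluted in saline and injected into mature female Sprague–Dawley rats (180–200 g; n = 4). Each rat received up to 0.2 mL carrying 22 μCi. Rats were sacrificed at set times after injection, including 24 h. Organs were excised, weighed and counted against a weighed, counted standard. Values are %ID/g and %ID/organ ± sd.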

Rattus norvegicus [3] = species: Rattus norvegicus; assay: Distribution in rat blood after 24 hr postinjection; type: ADME, organism-based; conditions: in vivo; procedure, shortened: as §1
Rattus norvegicus [4] = species: Rattus norvegicus; assay: Distribution in rat kidney 24 hr postinjection; type: ADME, organism-based; conditions: in vivo; procedure, shortened: as §1

| Compound | logP [1] | Biodistribution (Rattus norvegicus [2]) | Biodistribution (Rattus norvegicus [3]) | Biodistribution (Rattus norvegicus [4]) |
| --- | --- | --- | --- | --- |
| C1CNCCN2CCCNCCN(C1)CC2 | -2.11 |  |  |  |
| Cu-1,4,8,11tetraaza-Cyclotetradecane-2,10-dione |  | 0.7 | 0.23 | 0.097 |

Further lines, results first:

| logP [1] | Biodistribution (Rattus norvegicus [2]) | Biodistribution (Rattus norvegicus [3]) | Biodistribution (Rattus norvegicus [4]) | Compound |
| --- | --- | --- | --- | --- |
| -1.95 |  |  |  | CCN(CC)C(=O)CN1CCCN2CCN(CCCN(CC(=O)N(CC)CC)CC2)CC1 |
| -2.3 |  |  |  | NC(=O)CCN1CCCN2CCN(CCC(N)=O)CCCN(CC1)CC2 |
|  | 0.49 | 0.21 | 0.21 | Cu-(4,8,11-Tris-carboxymethyl-1,4,8,11tetraaza-cyclotetradec-1-yl)-acetic acid |
